Results collected from several papers.
Values after ≈ are worked out from the molar mass of the structure shown.
Organism: Candida albicans

OC(Cn1cncn1)(Cn1cncn1)c1ccc(F)cc1F  MIC (microbial growth; broth dilution; 56452; 48 h): 1 µM (≈ 0.306 µg/mL)
CCCS(=O)(=O)Oc1cc(C=NNC(=O)CSc2nc3c(C)cccc3c(=O)n2-c2ccccc2)ccc1OC  inhibition zone (microbial growth; well diffusion; 20 µg/mL): 2 mm
CC(=O)N1CCN(c2ccc(OCC3COC(Cn4ccnc4)(c4ccc(Cl)cc4Cl)O3)cc2)CC1 (centres unmarked)  MIC (microbial growth; broth dilution; SP3931; 48 h): 2 µM (≈ 1.06 µg/mL)
COc1ccc(N=Nc2c(N)nn3c(-c4ccco4)cc(-c4ccc(OCc5ccccc5)cc4)nc23)cc1  MFC (microbial killing; broth dilution; ATCC10231): 62.5 µg/mL (≈ 121 µM)
CS(=O)(=O)Oc1ccc(C=NNC(=O)CSc2nc3ccc(Cl)cc3c(=O)n2-c2ccccc2)cc1  inhibition zone (microbial growth; well diffusion; 20 µg/mL): 2 mm
CC(=O)N1CCN(c2ccc(OCC3COC(Cn4ccnc4)(c4ccc(Cl)cc4Cl)O3)cc2)CC1 (centres unmarked)  inhibition zone (microbial growth; well diffusion; MTCC227; 1000 µg/mL; 18 h): 24 mm
C#CCOC(=O)ON=C1C=CC(=C(C#N)c2ccccc2)C=C1  MFC (microbial killing; broth dilution; ATCC10231; 48 h): 8 µg/mL (≈ 26.3 µM)
C[C@@H]1[C@H](O)[C@@H](C)/C=C/C=C/C=C/C=C/C=C/C=C/C=C/[C@H](O[C@@H]2O[C@H](C)[C@@H](O)[C@H](N)[C@@H]2O)C[C@@H]2O[C@](O)(C[C@@H](O)C[C@@H](O)[C@H](O)CC[C@@H](O)C[C@@H](O)CC(=O)O[C@H]1C)C[C@H](O)[C@H]2C(=O)O  MIC90 (microbial growth; broth dilution): 0.84 µM (≈ 0.776 µg/mL)
CC(=O)ON=C1C=CC(=C(C#N)c2ccccc2)C=C1  MFC (microbial killing; broth dilution; ATCC10231; 48 h): 4 µg/mL (≈ 15.1 µM)
Cc1ccc(-c2cc(-c3ccc(OCc4ccccc4)cc3)nc3c(N=Nc4ccc(F)cc4)c(N)nn23)cc1  MFC (microbial killing; broth dilution; ATCC10231): 125 µg/mL (≈ 236 µM)
COc1cc(C=NNC(=O)CSc2nc3c(C)cccc3c(=O)n2-c2ccccc2)ccc1OS(C)(=O)=O  inhibition zone (microbial growth; well diffusion; 20 µg/mL): 3 mm
C#CCON=C1C=CC(=C(C#N)c2ccccc2)C=C1  MFC (microbial killing; broth dilution; ATCC10231; 48 h): 32 µg/mL (≈ 123 µM)
Cc1cccc2c(=O)n(-c3ccccc3)c(SCC(=O)NN=Cc3ccc(OS(C)(=O)=O)cc3)nc12  inhibition zone (microbial growth; well diffusion; 20 µg/mL): 4 mm
Nc1nn2c(-c3ccc(Cl)cc3Cl)cc(-c3ccc(OCc4ccccc4)cc3)nc2c1N=Nc1ccc(F)cc1  MFC (microbial killing; broth dilution; ATCC10231): 125 µg/mL (≈ 214 µM)
C[C@@H]1[C@H](O)[C@@H](C)/C=C/C=C/C=C/C=C/C=C/C=C/C=C/[C@H](O[C@@H]2O[C@H](C)[C@@H](O)[C@H](N)[C@@H]2O)C[C@@H]2O[C@](O)(C[C@@H](O)C[C@@H](O)[C@H](O)CC[C@@H](O)C[C@@H](O)CC(=O)O[C@H]1C)C[C@H](O)[C@H]2C(=O)O  MIC (microbial growth; broth dilution; SP3931; 48 h): < 0.25 µM
COc1ccc(N=Nc2c(N)nn3c(-c4ccc(Cl)cc4Cl)cc(-c4ccc(OCc5ccccc5)cc4)nc23)cc1  MFC (microbial killing; broth dilution; ATCC10231): 250 µg/mL (≈ 420 µM)
CCS(=O)(=O)Oc1ccc(C=NNC(=O)CSc2nc3c(C)cccc3c(=O)n2-c2ccccc2)cc1  inhibition zone (microbial growth; well diffusion; 20 µg/mL): 3 mm
N#CC(=C1C=CC(=NOC(=O)OCc2ccccc2)C=C1)c1ccccc1  MFC (microbial killing; broth dilution; ATCC10231; 48 h): 256 µg/mL (≈ 718 µM)
CC(=O)N1CCN(c2ccc(OCC3COC(Cn4ccnc4)(c4ccc(Cl)cc4Cl)O3)cc2)CC1 (centres unmarked)  MFC (microbial killing; broth dilution; ATCC10231): 31.3 µg/mL (≈ 58.9 µM)
CCS(=O)(=O)Oc1ccc(C=NNC(=O)CSc2nc3c(C)cccc3c(=O)n2-c2ccccc2)cc1OC  inhibition zone (microbial growth; well diffusion; 20 µg/mL): 3 mm
